Screens from PubChem BioAssay.
Sampled rows, rich in hits. Any-hit rate of the full collection: about 1.5%.
697 NFkB inh: lowers PMA/ionomycin-induced NF-kB signal in 697 B cells; actives 0.33% (n = 330,000); AID 435022; 697 B-cell NF-kB luciferase reporter, 16 h; inhibition, % at 4 µM; in the data active = inhibition above about 35%
JMJD2C inh: blocks human GASC-1 demethylase activity. AID 2099. actives 0.069% (n = 330,000). Q9H3R0. GST-JMJD2C(1-420) H3K9me3 demethylation, DELFIA europium. inhibition, % at 2.35 µM;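 active = more than half of a compound's replicate wells show inhibition beyond 50%, single wells judged on their own value; inconclusive = some, but no more than half, of replicates pass 50% inhibition; inactive = no replicate passes 50% inhibition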;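 also: signal counts dimethyl H3K9 product captured on neutravidin plate; 0% = median of DMSO wells and 100% = 0.3 times that DMSO median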
Target sequence (Q9H3R0 1-420 limits assumed): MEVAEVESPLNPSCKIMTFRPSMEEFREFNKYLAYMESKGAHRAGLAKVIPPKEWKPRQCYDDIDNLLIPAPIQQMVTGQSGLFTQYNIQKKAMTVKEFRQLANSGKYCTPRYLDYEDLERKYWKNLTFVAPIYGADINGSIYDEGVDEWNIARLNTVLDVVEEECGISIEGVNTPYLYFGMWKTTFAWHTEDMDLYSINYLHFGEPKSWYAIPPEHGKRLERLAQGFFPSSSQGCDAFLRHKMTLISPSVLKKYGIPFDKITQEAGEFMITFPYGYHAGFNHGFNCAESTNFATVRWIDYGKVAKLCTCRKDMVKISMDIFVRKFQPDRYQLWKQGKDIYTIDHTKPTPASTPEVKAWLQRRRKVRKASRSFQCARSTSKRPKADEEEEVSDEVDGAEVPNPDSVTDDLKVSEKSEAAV
GalR3 antag: blocks the human galanin receptor 3; inhibition, % at 3 µM; actives 0.44% (n = 360,000); HEK293 GalR3-CNG cAMP membrane potential fluorescence; galR3 body fused to GalR1 C-terminus; O60755; AID 651719;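 active = inhibition above the screen-wide average plus 3 SD, cut at about 13% in these data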;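 also: forskolin and galanin both at EC90 stimulate the cells; cAMP rise reported by CNG channel membrane potential dye signal; 0% = forskolin plus galanin with DMSO and 100% = forskolin alone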
Target sequence (O60755 1-299 limits assumed): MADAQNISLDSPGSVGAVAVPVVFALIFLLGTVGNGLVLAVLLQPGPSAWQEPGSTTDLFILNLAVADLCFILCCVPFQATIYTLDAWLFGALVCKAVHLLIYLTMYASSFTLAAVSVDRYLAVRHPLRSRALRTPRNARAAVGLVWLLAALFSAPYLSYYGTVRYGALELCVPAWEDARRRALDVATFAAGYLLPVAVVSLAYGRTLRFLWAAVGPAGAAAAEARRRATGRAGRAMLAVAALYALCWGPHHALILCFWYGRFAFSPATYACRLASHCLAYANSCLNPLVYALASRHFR
NR2E3 ag-1: NR2E3 (human) agonism. Q9Y5X4. GST-NR2E3/biotin-RetCOR TR-FRET, 1536-well. inhibition of corepressor binding, % at 4.78 µM. actives 0.12% (n = 320,000);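 active = percent inhibition above the cutoff of mean plus 3 SD of all tested compounds, set per screening campaign, cut at about 20% in these data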;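 also: 0% = DMSO wells and 100% = biotin wells as full block of FRET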
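Format: 1536-well format; test system: GST-NR2E3 and biotin-RetCOR proteins; read-out basis: percent inhibition of TR-FRET ratio; timing: 5 h incubation at 4 °C; detection: time-resolved FRET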
NR2E3 ag-2: activates human NR2E3 receptor; Q9Y5X4; CHO-S Gal4-NCOR/VP16-NR2E3 two-hybrid, luciferase; inhibition of corepressor binding, % at 3.98 µM; actives 0.35% (n = 360,000);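 active = inhibition above the mean of all tested compounds plus 3 SD, cut at about 70% in these data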;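 also: 0% = DMSO with NR2E3 transfected cells and 100% = cells lacking NR2E3 construct; higher means lower luciferase signal from less NR2E3 corepressor binding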
Jurkat NFkB inh: inhibitors of the PMA/ionomycin-induced NF-kB reporter in Jurkat cells; inhibition, % at 4 µM; actives 0.53% (n = 330,000); PMA/ionomycin-induced NF-kB luciferase reporter, luminescence; AID 435003; in the data active = inhibition above about 50%
697 NFkB conf: inhibitors of the PMA/ionomycin-induced NF-kB reporter in 697 B cells, retest | shares compounds with 697 NFkB inh | 697 B-cell NF-kB luciferase, 16 h | inhibition, % at 4 µM | actives 35% (n = 2,000) | AID 449746; in the data active = inhibition mostly above about 28%, no sharp cut-off; inactive = mostly below about 22%
* = called active by the depositor; i = inactive; ? = inconclusive; . = no result given.

SMILES | 697 NFkB inh | JMJD2C inh | GalR3 antag | NR2E3 ag-1 | NR2E3 ag-2 | Jurkat NFkB inh | 697 NFkB conf
Cc1oc(-c2ccc(-c3ccccc3)cc2)nc1CN(CCO)C(C)C | -477.9 | -19.8 | -7.9 | 5.4 | -180.2 | -66.6 | -499.4
COCCCNC(=O)COc1ccc(-c2nccc(-c3ccccn3)n2)cc1 | 53.4* | 5.4 | -3.4 | 1.6 | 3.0 | 3.0 | 62.6*
CCOc1ccc(NC(=O)CN(C)C(=O)c2ccc(N3CCCCCC3)c([N+](=O)[O-])c2)cc1OCC | 41.9* | -9.4 | -4.8 | 0.3 | -2.8 | -13.6 | 3.3
CC(C)(C)OC(=O)N[C@H](C(=O)OC(C)(C)C)c1ccc2c(c1)OCO2 | 3.7 | 10.8 | -2.8 | 0.9 | -21.1 | -0.9 | .
Cc1nc2ccccc2c(=O)n1/N=C1\C(=O)N(C)c2ccccc21 | 58.4* | -1.1 | . | 0.3 | . | -7.0 | 7.5
CCC(NC(=O)CCc1c(C)c2cc3c4c(oc3cc2oc1=O)CCCC4)C(=O)O (configuration not stated) | 49.5* | 0.1 | -10.9 | -3.5 | 5.9 | 13.9 | 19.1
COC(=O)c1sccc1NC(=O)c1csc(C)c1 | 11.3 | 60.0 | -3.1 | 2.2 | -1.4 | -6.7 | .
COc1ccc(/C(C)=N/NC(=O)CNC(=O)c2ccco2)cc1 | 10.2 | -17.0 | -1.3 | 0.5 | 3.2 | 8.9 | .
Cc1cc(C(=O)CSc2nnc(-c3cccs3)n2Cc2ccccc2)c(C)n1C | -34.1 | 20.0 | -3.8 | -1.1 | -26.0 | -12.7 | .
CNC(=O)C(=O)NCCN1CCN(C(=O)c2ccc([N+](=O)[O-])cc2)CC1 | 35.1* | 1.4 | 3.6 | 3.4 | 6.6 | 9.7 | 14.7
Cc1ccccc1CNC(=O)C(=O)NCCC1CCCCN1S(=O)(=O)c1cccs1 (configuration not stated) | -26.3 | 5.5 | -2.2 | -2.4 | -3.6 | -4.8 | .
CCN1C(=O)c2cccc3c(S(=O)(=O)Nc4ccncc4)ccc1c23 | 37.3* | ? | . | 2.6 | 0.6 | -1.1 | 9.6
CCCCCCCCN1C(=O)[C@H](CC(=O)NCc2ccccc2)C[C@@]2(C(=O)OC)CCCCC=C12 | . | . | -6.5 | . | 28.2 | . | .
COc1ccc(Nc2nc3ccccc3c(=O)s2)c(OC)c1 | 2.2 | -15.5 | -2.6 | -2.0 | -5.3 | 1.6 | .
COc1ccc(-c2noc(CCCC(=O)Nc3ccc(C(N)=O)cc3)n2)cc1 | 78.0* | 5.5 | -1.0 | 1.7 | 23.1 | 9.8 | 44.7*
O=C(NCc1ccccc1)C1=C[C@H](C2CCCCC2)C[C@H](OCc2ccc(CO)cc2)O1 | i | -2.3 | -2.3 | 5.0 | -10.6 | 6.9 | -22.8
Cc1ccc(C(=O)NC(=S)Nc2ccc(NC(=O)c3cccc(Cl)c3)cc2)cc1 | -304.6 | 2.6 | -1.3 | -3.0 | -13.7 | -25.6 | 13.3
Cn1c(=O)n(C)c2cc(NS(=O)(=O)c3ccccc3)ccc21 | 35.8* | 4.0 | . | -2.2 | 11.1 | -1.7 | 32.3*
CCc1ccc2nc(Nc3nc(COC)cc(=O)[nH]3)nc(C)c2c1 | 42.4* | 58.3 | -13.1 | 0.1 | -0.1 | 8.7 | 38.4*
COc1ccc(NC(=S)NCc2ccccc2)c(OC)c1 | 42.8* | 5.6 | -4.4 | 3.4 | -6.1 | -2.7 | 29.9*
CC1CN(C)C(C)C/C1=N\Oc1ccc([N+](=O)[O-])cc1 (configuration not stated) | 11.4 | 4.4 | -4.8 | 6.5 | -13.2 | -16.4 | .
CCOC(=O)COc1cccc2c(=O)n(CC(N)=O)ccc12 | 17.1 | 2.5 | 0.6 | 0.5 | -5.5 | -14.6 | .
COc1ccc(CNC(=O)COC(=O)c2n[nH]c3ccccc23)cc1 | 1.0 | 2.5 | -0.6 | 0.9 | -16.8 | 4.3 | .
Cc1cc(C(=O)COC(=O)c2cccn2C)c(C)n1Cc1ccco1 | -304.8 | -3.5 | -9.0 | 5.6 | -66.4 | -132.8 | -240.1
COCCOC(=O)c1[nH]c2c(c1C)C(=O)CC(c1ccccc1)C2 (configuration not stated) | -16.1 | -2.1 | . | -1.8 | 5.0 | 45.7 | .
SMILES | 697 NFkB inh | JMJD2C inh | GalR3 antag | NR2E3 ag-1 | NR2E3 ag-2 | Jurkat NFkB inh | 697 NFkB conf
Cc1c(CCC(=O)N[C@@H](CCCNC(N)=O)C(=O)O)c(=O)oc2cc3oc4c(c3cc12)CCCC4 | 26.4 | -4.6 | -8.6 | 1.9 | -44.4 | -8.5 | .
NC(=O)COc1cccc(/C=N/NC(=O)c2ccc(-n3cccc3)cc2)c1 | 51.8* | 11.5 | -8.3 | 0.4 | -22.8 | 10.2 | -7.2
O=C(NCCN1CCN(C(=O)c2ccc([N+](=O)[O-])cc2)CC1)C(=O)NCc1ccccc1 | -3.8 | 1.9 | -8.5 | 4.1 | -27.2 | 8.1 | .
O=c1cccc2c1c1cc[nH]c3ccc(=O)n2c31 | 55.9* | ? | -6.9 | 0.3 | 30.1 | 23.6 | 52.2*
O=C(Nc1ccc(Cc2ccncc2)cc1)C1CCC(N2C(=O)C3C4C=CC(C4)C3C2=O)CC1 (configuration not stated) | -32.0 | 2.3 | -1.5 | 3.4 | 38.1 | 5.8 | .
CCOc1cc2nc(-c3ccc(OC)c(OC)c3)nc(N3CCOCC3)c2cc1OC | 44.6* | -4.0 | -4.0 | 3.4 | . | -40.1 | 38.3*
O=C(CCC(=O)OCC(=O)c1ccc(C(F)(F)F)cc1)OCC(=O)c1ccc(C(F)(F)F)cc1 | 17.3 | 7.2 | -2.4 | -3.6 | -16.8 | 1.8 | .
CN(C1=NS(=O)(=O)c2ccccc21)c1ccc(OC(=O)c2ccncc2)cc1 | 0.3 | -11.9 | -1.7 | 0.9 | -15.8 | -4.4 | .
COc1cc(CNC(=O)c2ccccc2NC(=O)C2=C(C)OCCS2)cc(OC)c1OC | 11.9 | 4.5 | 3.1 | -0.6 | -7.5 | 7.8 | .
CC(C)NC(=O)Nc1ccc2c(c1)C(=O)N([C@@H](C)CO)C[C@@H](C)[C@@H](CN(C)S(=O)(=O)c1ccc(F)cc1)O2 | 4.8 | 22.2 | 1.2 | . | 5.4 | 5.5 | .
CCn1c(SCC(=O)N2CCC(C)CC2)nc2c(c1=O)SCC2 | 6.3 | 2.8 | -2.6 | 0.5 | -32.3 | 7.7 | .
O=c1nc(Nc2ccc(OCc3ccccc3)cc2)sc2ncccc12 | i | -7.9 | -6.6 | -0.5 | 0.1 | -55.2 | i
C(=N\Nc1nc2ccccc2[nH]1)/c1cccc2nccnc12 | -341.5 | 3.1 | -0.2 | -5.0 | -96.6 | 4.5 | -109.7
COc1ccc(NC2CCCN(C(=O)c3cn(C)c4ccccc34)C2)cc1 (configuration not stated) | 10.4 | -0.1 | 3.3 | -2.0 | -15.0 | 3.0 | .
Cc1ccc2c(c1)cc(C(=O)NCc1ccccc1)n2C | i | 4.6 | -5.5 | 6.9 | -10.5 | -49.4 | i
CN1CCN(c2nc(-c3ccccn3)nc3ccccc23)CC1 | 5.2 | 2.8 | 1.3 | 2.6 | -21.8 | -0.2 | .
Cc1csc(NC(=O)CSc2nnc(NC(=O)COc3ccc(Cl)cc3)s2)n1 | 9.2 | 2.4 | -3.8 | -2.0 | -1.1 | -16.1 | .
CC(NC(=O)c1ccco1)C(=O)N1CCN(c2cccc(Cl)c2)CC1 (configuration not stated) | -11.3 | 4.4 | -3.0 | 0.9 | 11.6 | -9.5 | .
CCOC(=O)c1ccc2nc(NC(C)=O)sc2c1 | . | -13.1 | -5.0 | 3.9 | -103.7 | . | .
